SIAE primary – human SIAE inhibitors, primary screen, biochemical, fluorescence polarization, FP-Rh probe, 1536-well HTS | SIAE FP-Rh probe binding | inhibition, % at 9.66 µM | hit rate 0.69% among 370,000 | AID 1053197, 2014;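 active means inhibition above a cutoff: mean of compounds within the control limits plus 3 SD of those, cut at about 17% in these data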
PRMT1 inh – PRMT1 methyltransferase inhibitors, primary screen, biochemical, fluorescence polarization; recombinant PRMT1, activity-based probe fluorescence polarization; hit rate 1.3% among 370,000; AID 652257, 2013; Protein arginine N-methyltransferase 1 (Homo sapiens), Q99873; inhibition, % at 2.79 µM;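 active means inhibition above about 21% made by adding two undisclosed values, limit read from the data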
TCR-CD3 inh – inhibitors of human TCR-CD3 interaction, primary screen, biochemical, fluorescence, TAMRA-labeled TCR probe | T-cell receptor (TCR) | hit rate 0.37% among 360,000 | inhibition, % at 9.4 µM; in the data active means inhibition above about 19%;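 further: recombinant mutant TCR 2C K166C tagged with TAMRA read by polarization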
ABHD4 inh – ABHD4 inhibitors, primary screen, biochemical, fluorescence polarization, mouse | purified mABHD4, FP-Rh probe fluorescence polarization | hit rate 0.54% among 370,000 | (Lyso)-N-acylphosphatidylethanolamine lipase (Mus musculus), Q8VD66 | inhibition, % at 8.92 µM | AID 720543, 2013;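 active means inhibition exceeding the mean over every tested compound plus 3 SD, cut at about 30% in these data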
Target sequence (Q8VD66 whole entry, looked up): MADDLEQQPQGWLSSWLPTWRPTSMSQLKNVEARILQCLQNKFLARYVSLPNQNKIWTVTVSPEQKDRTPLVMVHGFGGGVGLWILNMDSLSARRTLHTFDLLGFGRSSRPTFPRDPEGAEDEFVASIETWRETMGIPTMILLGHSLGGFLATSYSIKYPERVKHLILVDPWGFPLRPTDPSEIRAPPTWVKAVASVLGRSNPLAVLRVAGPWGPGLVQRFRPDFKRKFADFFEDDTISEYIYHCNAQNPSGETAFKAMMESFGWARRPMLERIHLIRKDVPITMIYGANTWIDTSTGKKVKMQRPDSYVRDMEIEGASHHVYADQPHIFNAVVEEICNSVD
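assay system = mABHD4 protein | compound dosing = single nominal dose of 8.92 µM, 0.89% DMSO final | read-out basis = percent inhibition of probe binding, normalized to plate controls | schedule = Enzyme–compound pre-incubation 45 min, then probe 60 min, both 25 °C | detection = fluorescence polarization, excitation 525 nm, emission 598 nm, BODIPY TMR filters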
HTRA1 inh – HTRA1 serine protease inhibitors, primary screen, biochemical, fluorescence polarization, HTS. Q92743. recombinant HTRA1, FP-rhodamine activity-based probe. inhibition, % at 5.96 µM. hit rate 0.5% among 340,000; in the data active means inhibition above about 36%
PRMT1 inh conf – PRMT1 methyltransferase inhibitors, confirmation, biochemical, fluorescence polarization, triplicate | shares compounds with PRMT1 inh | recombinant His-PRMT1, activity-based probe fluorescence polarization | inhibition, % at 2.79 µM | hit rate 42% among 3,300 | AID 687036, 2013;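 active means mean inhibition across replicates above the hit cutoff derived for the earlier primary screen, cut at about 22% in these data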
Hits are given with their value; i = inactive; nt = no result given. An excerpt weighted towards active compounds, which were near 2.6% of everything screened.

SMILES | SIAE primary | PRMT1 inh | TCR-CD3 inh | ABHD4 inh | HTRA1 inh | PRMT1 inh conf
O=[n+]1c2c(n([O-])c3cc(Br)ccc31)CCCC2 | i | i | i | i | i | nt
CCN(C(=O)CSc1nnc(-c2cccc(Cl)c2)n1N)c1c(N)n(Cc2ccccc2)c(=O)[nH]c1=O | i | 32 | i | i | i | 38
CCCCNC(=O)NCC1CCN(Cc2ccc(OC)cc2)CC1 | i | i | nt | i | nt | nt
O=C(CSc1nccn(-c2ccc(Br)cc2)c1=O)Nc1ccccc1F | i | 46 | i | i | i | i
COc1ccc(N2C(=O)c3n[nH]c(C)c3C2c2ccc(F)cc2)cc1 (stereo unspecified) | i | i | i | i | nt | nt
O=C(O)CN1C(=O)c2ccc(C(=O)c3ccccc3)cc2C1=O | i | i | i | i | i | nt
CC(C)C(=O)N(c1ccc2oc(=O)sc2c1)S(=O)(=O)c1cccs1 | i | 52.8 | i | i | i | i
CCC(=O)Nc1sc2c(c1C(N)=O)CCC2 | i | i | i | i | i | nt
CCCCCC(=O)N/N=C/c1ccc([N+](=O)[O-])o1 | i | i | i | i | i | nt
NC(=O)CSc1cn(Cc2ccc(F)cc2)c2ccccc12 | i | i | i | i | i | nt
COC(=O)c1c(N2C(=O)CC(Sc3ccccc3C(=O)O)C2=O)sc2c1CCCC2 (stereo unspecified) | i | 55 | i | i | i | 48
CC(=O)c1ccc(-n2c(CCC(=O)O)ccc2-c2cccs2)cc1 | i | 63 | i | i | i | i
O=C(COc1ccccc1Br)Nc1ccc(S(=O)(=O)N2CCCC2)cc1 | i | i | i | i | i | nt
CCCn1cc(CN2CCc3ccc(NC(=O)C4CCCO4)cc3C2)c(C)n1 (stereo unspecified) | i | i | i | i | i | nt
CCn1c(SCC(=O)N(C)c2c(N)n(Cc3ccccc3)c(=O)[nH]c2=O)nc2ccccc21 | i | 27 | i | i | i | 27
COc1ccc(CN2CCC(CNC(=O)NC3CCCC3)CC2)cc1 | i | i | nt | i | nt | nt
NS(=O)(=O)c1ccc(NC(=S)NC2CCCC2)cc1 | i | 34 | i | i | i | i
COC(=O)[C@@]1(C)[C@H]2C(=O)N(Cc3ccccc3)C(=O)[C@H]2[C@H]2CN=C(SCC(=O)c3ccccc3)N21 | i | 80 | i | i | i | 58
Cc1ccc2nc(N(CCCN(C)C)C(=O)c3ccc4ncsc4c3)sc2c1 | i | 28 | i | i | i | i
CC(=O)N1CC(C)Sc2ccc(S(=O)(=O)NCCc3cccc(C)c3)cc21 (stereo unspecified) | i | i | i | i | i | nt
Nc1ccc(Oc2ccc(F)cc2)nc1 | i | 26.1 | i | i | i | i
CCOC(=O)CC(=O)CSc1ncnc2c1nnn2-c1ccc(F)cc1 | i | 51 | i | i | i | 92
NS(=O)(=O)c1cccc(NC(=O)CSc2ncnc3ccccc23)c1 | i | 37.5 | i | i | i | i
CN1/C(=C\C(=O)c2cccs2)Sc2ccccc21 | i | 42 | i | i | i | i
Cc1ccc(-c2cc3nc(-c4ccco4)cc(N4CCN(Cc5ccoc5)CC4)n3n2)cc1 | i | 27 | nt | i | nt | i
SMILES | SIAE primary | PRMT1 inh | TCR-CD3 inh | ABHD4 inh | HTRA1 inh | PRMT1 inh conf
COc1cc2c(cc1OC)C(c1ccccc1)N(C(=O)CCl)CC2 (stereo unspecified) | i | i | i | i | i | nt
Cc1cccc(C)c1NC(=O)C(CCc1ccccc1)N1CCN(CCN(C)C)CC1 (stereo unspecified) | i | i | i | i | nt | nt
CCOC(=O)C1=C(CSc2nc(-c3ccccc3)ccc2C#N)OC(N)=C(C#N)C1c1cccnc1 (stereo unspecified) | i | 40.9 | i | i | i | 26.0
c1ccc2[nH]c3cc4ncnc4cc3nc2c1 | i | 59.5 | i | i | i | 61.4
COC(=O)C1=C(C)NC(=S)NC1c1ccc(-c2ccccc2C(=O)OC)o1 (stereo unspecified) | i | 31 | i | i | i | i
Cn1c(-c2ccccc2)cc(=NNS(C)(=O)=O)c2cc(S(=O)(=O)O)ccc21 | i | i | i | i | i | nt
COC(=O)c1cccc(-n2c(CCC(=O)O)ccc2-c2cccs2)c1 | i | 40 | i | i | i | i
C[C@H]1CN([C@@H](C)CO)S(=O)(=O)c2ccc(Br)cc2O[C@@H]1CN(C)Cc1ccccc1 | i | i | i | i | i | nt
Cn1cc(S(=O)(=O)N2CCc3ccccc32)cc1C(=O)NC1CCCCC1 | i | i | i | i | i | nt
CC(C)CC1C(=O)N(Cc2cn(CCC3OCCCO3)nn2)CCS(=O)(=O)N1Cc1ccc(-c2cccc(N(C)C)c2)cc1 (stereo unspecified) | i | i | i | i | i | nt
COc1cccc(CNS(=O)(=O)c2cc(Br)ccc2Br)c1OC | i | i | i | i | nt | nt
Cc1nnc(SCC(=O)N(C)c2c(N)n(Cc3ccccc3)c(=O)[nH]c2=O)n1Cc1ccccc1 | i | i | i | i | i | nt
COC(=O)[C@@H](N)CS | i | 49 | i | i | i | 75
CCCCN(C(=O)CCN1C(=O)C2CC=CCC2C1=O)c1c(N)n(CCCC)c(=O)[nH]c1=O (stereo unspecified) | i | i | i | i | i | nt
COc1ccc2nc(N(CCN(C)C)C(=O)c3ccc4ncsc4c3)sc2c1 | i | i | i | i | i | nt
CCOC(=O)C1=C(Cc2ccc(C)cc2)C(=O)c2ccccc2C1=O | i | 92.1 | i | i | nt | 27.3
COc1cccc(NC(=O)C2CC(=O)N=C(N)S2)c1 (stereo unspecified) | i | i | i | i | i | nt
CCOC(=O)/C=C/S(=O)(=O)c1ccc(NC(C)=O)cc1 | i | 43.8 | i | i | i | 35.1
Cc1ccc(N(Cc2cc3ccc(C)cc3[nH]c2=O)C(=O)c2ccco2)cc1 | i | i | i | i | i | nt
O=[N+]([O-])c1cc(-c2ncccn2)c([N+](=O)[O-])s1 | i | 28.1 | i | i | i | 36.5
CCCCCCC12C(=Cc3cc4c(cc31)OCCO4)c1cc(OC)c(OC)cc1C(CC(=O)O)N2C(=O)OC (stereo unspecified) | i | i | i | i | nt | nt
CS(=O)(=O)N1CCN(c2ccc([N+](=O)[O-])c(SCc3ccco3)c2)CC1 | i | 33 | i | i | nt | i
CCCOc1cc(N(CC)CC)ccc1/C=C(/C#N)c1nc2ccc(C)cc2[nH]1 | i | i | i | i | i | nt
C=CCN=C1NC(c2cccc(F)c2)C(C(=O)OC)=C(C)N1Cc1cccc(C(F)(F)F)c1 (stereo unspecified) | i | i | i | i | nt | nt
NC(=S)NN=Cc1ccc(-c2ccc(S(=O)(=O)Nc3ncccn3)cc2)o1 | i | 31.9 | i | i | i | i
O=C(OCC(=O)N1N=C(c2ccc(Cl)cc2)CC1c1ccco1)c1cncc(Br)c1 (stereo unspecified) | i | 34 | i | i | i | i
COc1cc(-c2nc3ccccn3c2/N=C/c2ccc(F)cc2)ccc1O | i | i | i | i | i | nt
COc1ccc2cc(C3CC(c4ccco4)=NN3S(C)(=O)=O)c(Cl)nc2c1 (stereo unspecified) | i | 25.4 | i | i | i | i

Assay outcomes deposited in PubChem BioAssay by The Scripps Research Institute Molecular Screening Center.
